# Hits are enriched below; roughly 4.2% of the tested compounds scored in any of these assays.
# Lipid droplet – inhibitors of hepatocyte lipid droplet formation, primary screen, imaging, high-throughput imaging, BODIPY stain; AML12 mouse hepatocytes, oleate lipid droplets; AID 1656, 2009; inhibition, % at 6.5 µM; 240,000 tested, 0.4% active;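 active means lipid droplet intensity inhibited by at least 50%, with more than 500 cells counted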
#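 Material: mouse AML12 hepatocyte cell line, fixed after treatment; Timing: compound with oleate, overnight; Technique: high-content imaging of BODIPY-stained droplets and DAPI nuclei; Probe or stimulus: oleate, 100 µM final; Dosing: compound at 6.5 µM only.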
# ANO1 activ – TMEM16A chloride channel activators or potentiators, primary screen, cell-based, HTS; 340,000 tested, 0.3% active; Anoctamin-1 (Mus musculus), Q8BHY3; HEK293 TMEM16A/YFP-H148Q/I152L, iodide quench fluorescence; active compounds read low; AID 623877, 2012; B-score at 10 µM;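 active means fluorescence-ratio B-score plate-corrected deviation score at least 3 library SD below zero, with starting fluorescence score within 5 deviations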;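 further: channel opened by trigger with iodide after compound preincubation; score built on the fluorescence ratio of max minus min over baseline; more negative score means more quench and so TMEM16A activation or potentiation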
# Target sequence (Q8BHY3 whole entry, looked up): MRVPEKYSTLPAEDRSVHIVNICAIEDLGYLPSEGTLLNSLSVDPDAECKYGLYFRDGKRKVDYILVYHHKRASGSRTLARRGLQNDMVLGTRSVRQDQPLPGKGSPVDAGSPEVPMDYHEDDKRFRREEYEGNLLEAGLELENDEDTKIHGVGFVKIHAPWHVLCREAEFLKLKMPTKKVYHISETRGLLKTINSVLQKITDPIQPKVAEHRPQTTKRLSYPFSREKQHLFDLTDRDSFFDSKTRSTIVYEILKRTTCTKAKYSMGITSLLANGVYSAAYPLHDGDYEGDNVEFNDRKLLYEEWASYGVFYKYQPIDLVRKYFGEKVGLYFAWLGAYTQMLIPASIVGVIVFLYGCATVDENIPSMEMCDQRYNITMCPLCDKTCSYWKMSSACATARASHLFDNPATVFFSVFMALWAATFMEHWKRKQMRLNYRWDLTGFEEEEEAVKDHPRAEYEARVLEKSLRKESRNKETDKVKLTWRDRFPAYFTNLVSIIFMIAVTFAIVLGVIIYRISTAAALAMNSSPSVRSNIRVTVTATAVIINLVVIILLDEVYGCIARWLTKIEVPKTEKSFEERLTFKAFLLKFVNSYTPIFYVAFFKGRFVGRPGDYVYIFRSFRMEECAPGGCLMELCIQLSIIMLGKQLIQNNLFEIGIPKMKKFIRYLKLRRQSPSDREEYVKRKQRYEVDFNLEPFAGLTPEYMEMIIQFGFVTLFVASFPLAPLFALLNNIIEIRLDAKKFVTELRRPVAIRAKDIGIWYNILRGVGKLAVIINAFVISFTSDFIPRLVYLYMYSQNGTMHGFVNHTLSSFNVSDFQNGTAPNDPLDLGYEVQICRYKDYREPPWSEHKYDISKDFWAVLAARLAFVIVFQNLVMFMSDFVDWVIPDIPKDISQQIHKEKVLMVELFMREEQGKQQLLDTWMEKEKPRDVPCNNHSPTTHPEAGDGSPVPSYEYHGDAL
# CHOP inh – inhibitors of CHOP promoter induction, primary screen, cell-based, unfolded protein response, luciferase reporter; 220,000 tested, 3.8% active; inhibition, % at 10 µM; CHO-K1 CHOP-promoter luciferase, tunicamycin-induced, 15-18 h; AID 2732, 2010;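 active means compounds that reduced the stress-induced luciferase reporter signal by more than about 70% of percent inhibition, limit read from the data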;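 further: 0% = tunicamycin plus vehicle and 100% = wells without tunicamycin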
# XBP1 UPR activ – activators of adaptive XBP1 UPR arm, primary screen, cell-based, CHO-XBP1 luciferase reporter, luminescence, uHTS; IRE1-XBP1 UPR activation; percent of tunicamycin response, DMSO as zero; activation, % at 20 µM; 330,000 tested, 0.33% active; AID 463104, 2010;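 active means versus positive control, 20 µM dose yields 30% or more activation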;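 further: 100% = tunicamycin at 10 µg/mL and 0% = DMSO only wells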
#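 Material: CHO-XBP1 cells stably carrying IRE1-XBP1-driven luciferase reporter | Medium: F12 with 10% serum | Compound dosing: 20 µM single concentration, DMSO 1% | Incubation: Overnight seeding at 37 °C, 6 h compound treatment at 37 °C | Detection: Steady-Glo luminescence read | Read-out basis: % activation of reporter signal versus tunicamycin and DMSO controls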
# CHOP UPR activ – activators of apoptotic CHOP UPR arm, primary screen, cell-based, CHO-CHOP luciferase reporter, luminescence, uHTS; UPR activation; percent of tunicamycin response over DMSO baseline; activation, % at 10 µM; 330,000 tested, 0.34% active;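 active means at 10 µM dose, activation of 40% or more, normalized to positive control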;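 further: 100% = tunicamycin at 10 µg/mL and 0% = DMSO alone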
#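 assay system = CHO CHOP reporter cells | amount = 500 CHO-CHOP cells per well | buffer or medium = F12 with 10% FBS | incubation = 16-18 h cell attachment, then 6 h compound exposure, 37 °C | detection = luminescence read with Steady-Glo | read-out = percent activation relative to tunicamycin control | controls = tunicamycin high control, DMSO low control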
# TMEM16A inh – TMEM16A chloride channel inhibitors, primary screen, cell-based, HTS. normalized B-score (activity score, 25-100; higher = stronger inhibition) at 10 µM. 310,000 tested, 1.2% active. Anoctamin-1 (Mus musculus), Q8BHY3. HEK293 TMEM16A/YFP iodide influx fluorescence, ionomycin;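 active means ratio plate-corrected score three or more library SD toward inhibition, starting fluorescence score within five deviations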;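 further: score derived from kinetic fluorescence span divided by baseline fluorescence per well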
# UPR XBP1 confirm – IRE1-XBP1 UPR arm activators, confirmation, cell-based, CHO-XBP1 luciferase reporter, luminescence, single concentration; activation, % at 20 µM; 1,000 tested, 63% active; shares compounds with XBP1 UPR activ;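 active means reporter signal at least 30% of the positive control's activation in two or more of four replicate wells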;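 further: plate controls were DMSO negative control for no effect and tunicamycin 10 µg/mL positive control for full effect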
# * marks the source's active call; other numbers are inactive results; i = inactive; ? = inconclusive; nt = not tested or not shown.
SMILES,Lipid droplet,ANO1 activ,CHOP inh,XBP1 UPR activ,CHOP UPR activ,TMEM16A inh,UPR XBP1 confirm
Cc1c(C(=O)Nc2nccs2)oc2ccc(Br)cc12,nt,i,nt,48*,17,nt,79*
O=C(c1cn(-c2ccccc2)nc1-c1ccc(F)cc1)N1CCCCC1,-7,i,23,0,-2,i,nt
CNS(=O)(=O)c1cccc(C(=O)OCC(=O)c2cc(C)n(CC3CCCO3)c2C)c1 (stereo not given),nt,i,nt,-7,-4,nt,nt
C=CCN1C(=O)/C(=C2/Sc3ccc(OC)cc3N2C)SC1=Nc1cccc(O)c1,-19,i,-3,48*,17,i,81*
Cc1ccc(S(=O)(=O)Cc2cc(F)c([N+](=O)[O-])cc2[N+](=O)[O-])cc1,-16,i,nt,33*,10,i,41*
CC(=O)/C=C\c1ccccc1OC(=O)c1cc2ccccc2oc1=O,6,i,nt,-4,2,i,nt
Cc1cccc(Nc2nc(-c3cccs3)cs2)n1,-4,i,21,3,0,i,nt
COc1ccc2[nH]c3c(c2c1)CCN1C(=O)C(CC(=O)NC/C=C(\C)CCC=C(C)C)C[C@H](C(=O)N(C(C)C)C(C)C)[C@@]31C (stereo not given in full),nt,nt,nt,33*,5,nt,46*
Cc1csc(NC(=O)C(NC(=O)c2ccccc2F)C(C)C)n1 (stereo not given),-9,i,4,1,-3,i,nt
CC1CC(C)(C)NC(=S)N1CCC(=O)N1CCc2ccccc21 (stereo not given),2,i,-8,-4,-1,i,nt
Cn1c(Cl)cnc1C1CC(=O)c2cc(Cl)ccc2O1 (stereo not given),3,i,-37,77*,23,i,130*
COc1ccc(C2CC(c3c(-c4ccccc4)c4cc(Cl)ccc4[nH]c3=O)=NN2S(C)(=O)=O)cc1 (stereo not given),-38,i,70,50*,-1,i,140*
COc1ccc(-n2nc3c(N4CCC(C(=O)NCCc5ccccc5C)CC4)nnc(C)c3c2C)cc1,-124,i,nt,50*,0,i,0
CN(C)c1ccc(/C=N/NC(=O)c2ccc(NC(=O)c3ccccc3)cc2)cc1,-7,i,50,189*,5,i,83*
CC(=O)Nc1c(NC(C)C)c2ccccc2oc1=O,nt,i,18,-2,2,i,nt
Cc1cc(N2O[C@]34C=C[C@]25C[C@@H](O)CC[C@]5(C)C3CC[C@]2(C)[C@@H]([C@H](C)/C=C/[C@H](C)C(C)C)CC[C@H]24)no1 (stereo not given in full),nt,nt,nt,41*,3,nt,-1
CC1CCN(Cc2c(C(=O)N/N=C/c3cc(Br)ccc3O)nnn2-c2nonc2N)CC1,-153,i,nt,1,-2,i,nt
COc1ccc([N+](=O)[O-])cc1COc1ccc2c(-c3ccccc3)cc(=O)oc2c1,nt,i,18,48*,6,i,143*
Cc1ccc(-n2nc3c(N4CCC(C(=O)NCCc5ccccc5C)CC4)nnc(C)c3c2C)cc1,-9,i,nt,39*,3,i,30*
NC(=O)CC(NC(=O)Cc1cccc2ccccc12)c1ccc(NCC2CC2)c([N+](=O)[O-])c1 (stereo not given),3,i,12,0,0,i,nt
Cc1cc(C(=O)N[C@H](c2ccccc2)[C@@]2(C)C[C@@H]2[C@@H](C)C(=O)Nc2ccc3ccccc3c2)no1,-32,i,61,-1,-1,i,nt
COc1cc(/C=C2/C(=N)N3C=CSC3=NC2=O)ccc1OCCCOc1cc(C)ccc1C,nt,i,34,85*,-1,i,129*
O=C(NCc1cccs1)c1ccc(N2CCCCC2)nc1,7,i,13,30,4,i,21
O=C(N/N=C/c1ccc(Cl)cc1)c1sccc1OCc1ccc(F)cc1,?,i,-7,50*,3,i,55*
C=CCNC(=O)NC(=O)COC(=O)CC(NC(N)=O)c1ccc(Cl)cc1 (stereo not given),-13,i,15,-1,4,i,nt
SMILES,Lipid droplet,ANO1 activ,CHOP inh,XBP1 UPR activ,CHOP UPR activ,TMEM16A inh,UPR XBP1 confirm
O=C(Nc1ccc2oc(-c3ccncc3)nc2c1)c1ccc2c(c1)OCCO2,-14,i,-9,16,2,i,nt
COc1c(Cl)cc(Cl)cc1/C=N/NC(=O)c1nnn(-c2nonc2N)c1CN1CCC(C)CC1,10,i,nt,68*,7,i,91*
Cc1cc(C)c(/C=N/NC(=O)c2nnn(-c3nonc3N)c2CN2CCC(C)CC2)c(C)c1,12,i,nt,32*,2,i,6
CCCCC1=CC2=C(c3ccco3)C(=O)C(C)(OC(=O)c3ccc(OC)cc3)C(=O)C2=CN1CC(C)C (stereo not given),1,i,79*,33*,19,i,-2
Cc1ccccc1Nc1nnc(SCC(=O)NC(=O)Nc2ccc3c(c2)OCCO3)s1,-4,nt,65,2,4,i,nt
Cc1ccc(C(=O)Nc2cc(S(=O)(=O)N3CCOCC3)ccc2N2CCCC2)cc1,nt,i,nt,35*,1,nt,38*
O=C1Cc2ccccc2C(=O)N1Nc1ccccc1,nt,i,nt,nt,nt,nt,nt
N#C/C(=C/c1cccc(O)c1)C(=O)NCc1ccc(Cl)cc1,-4,i,nt,-4,4,i,nt
Cc1ccc(C(=O)N2N=C(c3ccc(Br)cc3)CC2c2ccccc2O)cc1 (stereo not given),16,i,nt,40*,5,i,41*
Cc1ccccc1OCC(=O)N/N=C/C=C/c1ccccc1,0,i,20,0,2,i,nt
CCC(=O)OC1CC(C)N(C(=O)c2ccccc2)c2ccc(C)cc21 (stereo not given),-17,i,33,-2,-1,i,nt
Cc1ccc(CNC(=O)COC(=O)C2CC2)cc1,nt,i,nt,4,0,nt,nt
CCC(=O)Nc1nn(C)c2nc3c(C)cccc3cc12,-3,i,20,-3,-1,i,nt
C/C(=N/Nc1cc(-c2ccccc2)nc(-c2ccccc2)n1)c1ccc(O)cc1,-14,i,75*,68*,4,i,57*
COc1ccc(CN=Cc2[nH]c3ccc(Br)c(Cl)c3c2O)cc1,-3,i,43,-2,1,i,nt

# Bioassay records (PubChem)
